From ChEMBL document CHEMBL1126826, “2'-(Trimethylammonio)ethyl 4-(hexadecyloxy)-3(S)-methoxybutanephosphonate: a novel potent antineoplastic agent” (J Med Chem, 1993) come the findings set out here.

Values joined by “and” are separate entries in the source; they are usually repeats but may differ in a detail not shown here. Identical values can stand only once.

Assay [1] is described as follows: Effect on […] cell growth expressed as percent number of colonies compared to contro at a concentration of 10 uM. It is filed as functional, Mus musculus. A digest of the protocol: (§1)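 WEHI-3B murine cells grown in methyl cellulose/RPMI colony (clonogenic) assay with compound at a range of concentrations for 5 days in 60-mm dishes. Colonies counted after 5 days and expressed as percentage of untreated control colonies. Mean of three experiments run in triplicate ± SD. IC50 taken from the concentration-response.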

Assay [2] can be described thus: Effect on […] cell growth expressed as percent number of colonies compared to contro at a concentration of 0.6 uM. To be noted: Mus musculus. It is filed as functional, cell-based. A digest of the protocol: as §1
A short description of assay [3]: Effect on […] cell growth expressed as percent number of colonies compared to contro at a concentration of 1.2 uM. It is filed as functional, Mus musculus. The method in brief:
as §1

A short description of assay [4]: Compounds were evaluated for antineoplastic activity against […] cells using clonogenic assays. It is filed as functional, cell-based. To be noted: Mus musculus. The method in brief: as §1
Assay [5] is described as follows: Effect on […] cell growth expressed as percent number of colonies compared to contro at a concentration of 5 uM. In kind it is functional, Mus musculus. The method in brief:
as §1

A short description of assay [6]: Effect on […] cell growth expressed as percent number of colonies compared to contro at a concentration of 20 uM. It is filed as functional, Mus musculus. A digest of the protocol:
as §1

Assay [7] can be described thus: Effect on […] cell growth expressed as percent number of colonies compared to contro at a concentration of 2.5 uM. In kind it is functional, Mus musculus. The method in brief: as §1
Assay [8] in a line: Effect on […] cell growth expressed as percent number of colonies compared to control at a concentration of 1.2 uM. In kind it is functional, Mus musculus. The method in brief: as §1
A short description of assay [9]: Compounds were evaluated for antineoplastic activity against […] cells using clonogenic assays. It is filed as functional, cell-based. To be noted: Mus musculus. The method in brief: as §1
Assay [10] in a line: Effect on […] cell growth expressed as percent number of colonies compared to control at a concentration of 5 uM. It is filed as functional, Mus musculus. The method in brief:
as §1

The nature of assay [11]: Effect on […] cell growth expressed as percent number of colonies compared to control at a concentration of 2.5 uM. In kind it is functional, Mus musculus. A digest of the protocol:
as §1

Assay [12] is described as follows: Effect on […] cell growth expressed as percent number of colonies compared to control at a concentration of 20 uM. It is filed as functional, Mus musculus. The method in brief:
as §1

A short description of assay [13]: Effect on […] cell growth expressed as percent number of colonies compared to control at a concentration of 10 uM. It is filed as functional, Mus musculus. The method in brief:
as §1

One may read the IC50 as the concentration at which inhibition is half-maximal.

Take `CCCCCCCCCCCCCCCCCCOCC(COP(=O)([O-])OCC[N+](C)(C)C)OC` (stereo not drawn) [EDELFOSINE]: the Control was 36% in assay [1]; 91% in assay [3]; 48% in [5]; 30% in assay [6]; 68% in assay [7]. In assay [2], the percent of control colonies is 105%. In assay [4], this compound came in with an IC50 of 2.5 µM.

As to `CCCCCCCCCCCCCCCCOC[C@H](CCP(=O)([O-])OCC[N+](C)(C)C)OC`, the Control in [8] was 95%; in assay [10], 58% and 48%; in assay [11] it was 88%; in [12] it was 32%; in assay [13], 30%. In assay [9], this compound gave an IC50 of 2.5 µM.
